DTT redox prof: compounds producing H2O2 with reducing agent – biochemical, NIH compound library profiling, artefact control for MLSCN library redox annotation, primary screen; DTT-dependent redox cycling H2O2, phenol red/HRP absorbance; 100% = 100 µM peroxide control, 0% = buffer; activation, % at 10 µM; 0.03% of 200,000 active; AID 878;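 active means activation of at least 50% relative to the plate's high and low controls in the primary single-dose screen; inactive means activation below 50%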;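 further: compound incubated with DTT at 0.8 mM final as the reducing agent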
HMGR II inh: inhibitors of class II HMG-CoA reductase from Enterococcus faecalis; AID 1066; 0.41% of 190,000 active; inhibition, % at 10 µM; purified E. faecalis HMGR, NADPH absorbance 340 nm kinetic;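 active means inhibition above a set limit, the median over all tested compounds plus 3 SD, cut at about 9.5% in these data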;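 further: enzyme runs in reverse so mevalonate oxidation gives rising NADPH absorbance; 0% = complete reaction with DMSO and 100% = background rate lacking mevalonate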
Rad51 HR inh: Rad51 (human) homologous recombination inhibition | Q06609 | hRad51 DNA strand exchange, fluorescence dequenching | inhibition, % at 10 µM | 0.085% of 200,000 active | AID 1385;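 active means inhibition above 40% at the single screening dose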;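 further: 0% = DMSO control wells and 100% = blanks with heterologous ssDNA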
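System: hRad51 filaments on single-stranded DNA; reagent: Fluorescein- and BHQ1-tagged 47-mer duplex; compound dosing: one concentration, 10 µM final; timing: filaments 15 min 37 °C, then compound 30 min; measured by: fluorescein emission 520 nm, excitation 485 nm; benchmarks: per-plate controls and blanks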
PKD1 kinase inh: inhibitors of human PKD1 kinase; inhibition, % (no concentration beside the values); 0.056% of 200,000 active; Q15139; PKD1 kinase fluorescence polarization assay; AID 797; in the data active means inhibition above about 50%
Target sequence (Q15139 whole entry, looked up): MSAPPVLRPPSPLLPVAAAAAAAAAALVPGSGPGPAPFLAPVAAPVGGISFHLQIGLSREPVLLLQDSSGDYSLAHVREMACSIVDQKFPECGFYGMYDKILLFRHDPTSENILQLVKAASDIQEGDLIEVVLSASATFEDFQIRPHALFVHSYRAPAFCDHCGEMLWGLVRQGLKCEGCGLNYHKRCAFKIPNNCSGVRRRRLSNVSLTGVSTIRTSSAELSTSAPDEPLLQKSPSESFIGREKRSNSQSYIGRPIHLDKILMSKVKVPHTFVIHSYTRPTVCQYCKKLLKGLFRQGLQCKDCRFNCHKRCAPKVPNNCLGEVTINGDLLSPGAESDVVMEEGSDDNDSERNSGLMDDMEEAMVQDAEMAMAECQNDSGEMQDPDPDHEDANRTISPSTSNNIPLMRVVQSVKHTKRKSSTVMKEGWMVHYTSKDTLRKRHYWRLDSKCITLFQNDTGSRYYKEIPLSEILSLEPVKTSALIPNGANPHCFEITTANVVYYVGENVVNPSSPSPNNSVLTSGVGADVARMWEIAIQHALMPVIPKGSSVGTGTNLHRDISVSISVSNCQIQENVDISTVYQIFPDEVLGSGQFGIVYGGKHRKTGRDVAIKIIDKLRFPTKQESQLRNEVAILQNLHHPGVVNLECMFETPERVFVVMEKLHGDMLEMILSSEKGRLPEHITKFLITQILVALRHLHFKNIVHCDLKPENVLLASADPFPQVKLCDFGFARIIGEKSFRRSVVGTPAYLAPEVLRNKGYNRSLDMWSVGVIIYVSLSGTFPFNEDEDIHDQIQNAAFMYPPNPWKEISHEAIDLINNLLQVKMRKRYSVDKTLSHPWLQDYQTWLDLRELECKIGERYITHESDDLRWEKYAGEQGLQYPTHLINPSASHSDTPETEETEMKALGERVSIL
m-calpain inh: blocks pig calpain II enzyme activity | 0.37% of 220,000 active | inhibition, % at 16 µM | AID 1236 | purified calpain II, fluorogenic peptide substrate, 30 min;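 active means inhibition above about 50%, limit read from the data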
Pf gamet viab: P. falciparum stage V gametocyte viability inhibition | 0.065% of 150,000 active | AID 743093 | P. falciparum stage V gametocytes, ATP luminescence, 24 h | inhibition, % at 10.9 µM;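 active means inhibition above the mean plus 3 SD of compounds within the control limits, set per campaign, cut at about 38% in these data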;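 further: 0% = DMSO wells and 100% = medium only without gametocytes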
Starred values were filed as active, the others as inactive; i = inactive; · = no result given. A selection: hits, their analogues and other compounds. The true share with any hit is near 0.81%.

SMILES	DTT redox prof	HMGR II inh	Rad51 HR inh	PKD1 kinase inh	m-calpain inh	Pf gamet viab
CSS(=O)(=O)c1cccc2cccnc12	·	·	11.0	·	-16.3	12.0
Cc1ccccc1OCCC(=O)OCC(=O)Nc1cc(S(=O)(=O)N2CCOCC2)ccc1Cl	0.0	13.4*	1.8	0.6	4.0	5.1
COc1cc(/C=C2\SC(=S)NC2=O)ccc1OS(=O)(=O)c1ccccc1	-0.2	5.1	-4.1	-14.0	61.7*	·
c1cnc2c(OCc3nc4ccccc4[nH]3)cccc2c1	0.6	-3.5	6.4	-6.5	56.2*	-2.6
Cc1ccc(S(=O)(=O)Nc2cccc(/C=C/C(=O)O)c2)cc1	-3.6	11.1*	4.0	-14.2	6.3	·
COc1ccccc1CNC(=O)C1CC2Cn3c(nc4cc(Cl)c(Cl)cc43)C2N1C (stereo unspecified)	·	·	-2.7	·	·	-12.2
COc1ccc(NC(=O)c2ccc3ccccc3c2)cc1	·	·	·	·	·	-6.7
Cn1cc(CN2CCN(c3ncccn3)CC2)c(-c2cccc(Cl)c2)n1	-1.6	9.6*	-0.9	-5.7	-28.6	13.5
O=C(CSc1nnc(COc2cccc3cccnc23)o1)N1CCCC1	-0.3	12.4*	-9.4	-7.0	-59.9	7.7
CC(NC(=O)/C(=C\c1ccco1)NC(=O)c1ccccc1Br)C(=O)O (stereo unspecified)	-1.3	10.4*	·	0.8	14.0	·
CCCCOCCCNC(=O)c1ccc(OCC)cc1	-0.1	10.3*	·	7.0	27.5	-3.6
O=C1CC2C(=O)NCCN2C(=NC(=O)c2ccc(Cl)cc2)N1 (stereo unspecified)	0.0	-10.8	10.2	4.3	92.0*	9.3
CCc1cccc(NC(=S)N(CCOC)C(C)c2ccco2)c1 (stereo unspecified)	·	·	31.7	·	7.0	-7.0
Cc1nonc1OCCNCc1c(C(=O)N2CCCCCCC2)nc2ccc(Cl)cn12	-0.8	-4.1	16.8	-4.8	-28.1	-12.0
CCOC(=O)C1CCCN(S(=O)(=O)c2ccc(OC)cc2)C1 (stereo unspecified)	0.0	-1.4	46.0*	-2.5	-25.6	·
CCN(CC)CCCN1C=C2C(=O)C(C)(OC(=O)C3CCCC3)C(=O)C=C2C=C1c1ccsc1 (stereo unspecified)	·	·	-15.0	·	-39.8	0.1
Cc1cc(N)ccc1N1CCCC1	2.4	-3.6	60.4*	-14.5	-67.5	·
CN(C[C@H](Cc1ccccc1)N(C[C@@H](Cc1cccc2ccccc12)N(CCc1ccccc1)N=O)N=O)N=O	0.8	-1.4	2.6	3.9	-5.0	·
COC(=O)[C@]1(Cc2ccccc2)N[C@H](c2ccc(-c3ccc(F)cc3)cc2)[C@@H]2C(=O)N(C)C(=O)[C@@H]21	·	·	·	·	·	-8.1
COc1ccc(N=C2S/C(=C\c3ccc(OCC(=O)O)cc3)C(=O)N2CCc2c[nH]c3ccccc23)cc1	-2.0	10.4*	-7.9	-1.1	82.1*	15.1
Cc1cccc(Nc2sc(C(=O)c3cc4cc(Cl)ccc4o3)c(N)c2C#N)c1	·	·	4.0	·	3.4	·
CCOc1ccc(/C(O)=C2/C(=O)C(=O)N(CC3CCCO3)C2c2ccc(C)o2)cc1 (stereo unspecified)	0.3	4.3	-1.5	4.5	-5.0	·
CC(=O)NS(=O)(=O)c1ccc(NC(=O)c2oc3c(Cl)cccc3c2C)cc1	·	·	-6.0	·	-10.0	·
CC1=NN(c2ccc(C)cc2C)C(=O)C1C(c1ccccc1)C1C(=O)N(c2ccc(C)cc2C)N=C1C (stereo unspecified)	1.0	9.6*	3.9	-1.7	-37.6	·
Cc1cccc(C)c1NC(=O)CN1C(=O)NC(C)(CCc2ccccc2)C1=O (stereo unspecified)	-0.8	13.3*	3.8	-6.0	-24.7	5.6
Cc1cc2nc(SCC(=O)O)nc(C)c2cc1C	-2.5	2.8	-11.0	-17.6	-4.6	·
CC(C)CCOc1ccccc1C(N)=O	-0.4	9.7*	-2.2	-4.2	-6.1	14.3
O=S(=O)(N/N=C/c1ccc(N2CCOCC2)cc1)c1ccc(Br)cc1	0.1	-1.8	·	-6.1	9.9	-20.2
C=CC#CC[N+]1(CC#Cc2ccccc2)CCOCC1	-0.6	0.5	63.9*	20.3	-16.9	-60.1
N#Cc1cccc(C#N)c1Oc1ccc(S(=O)(=O)Nc2ccccc2)cc1	·	·	-22.7	·	24.1	0.9

Compound activity: PubChem BioAssay, several laboratories
